Seven compounds from ChEMBL document CHEMBL1126633, “Prodrugs of doxorubicin and melphalan and their activation by a monoclonal antibody-penicillin-G amidase conjugate” (J Med Chem, 1993) can be followed below.

Common to all, as to assay type: functional, cell-based
Assay [1] relates to H2981 cell line. The assay can be described thus: Inhibition of [3H]thymidine incorporation in human lung adenocarcinoma cells in the absence of PGA enzyme. Particulars: H2981, 4 h. Put shortly: (§1)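 H2981 human lung adenocarcinoma cells (10^7 cells/0.2 mL in IMDM with 10% FBS) were exposed to compound with or without added PGA at 37 °C for 4 h, then washed and counted. Triplicates were plated at 10^5 cells/mL, grown 24 h, and pulsed 24 h with [3H]thymidine (1 µCi/well). IC50 is the concentration giving 50% inhibition of incorporation.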

In assay [2] the test system is H2981 cell line. The assay can be described thus: Inhibition of [3H]thymidine incorporation in human lung adenocarcinoma cells in the presence of PGA enzyme. Put shortly:
as §1

Assay [3] relates to H2981 cell line. The assay can be described thus: Inhibition of [3H]thymidine incorporation in human lung adenocarcinoma cells in the absence of PGA enzyme (compound + 10 micro g/mL calf intestine alkaline phosphatase). Particulars: H2981, 4 h. Put shortly: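 H2981 cells in IMDM with 10% FBS were exposed to compound without PGA for 4 h at 37 °C. Calf intestinal alkaline phosphatase was added to the incubation at 10 µg/mL. Cells were then washed, plated in triplicate at 10^5 cells/mL, grown 24 h and pulsed 24 h with [3H]thymidine (1 µCi/well). IC50 is the concentration giving 50% inhibition of incorporation.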

With `COc1cccc2c1C(=O)c1c(O)c3c(c(O)c1C2=O)C[C@@](O)(C(=O)CO)C[C@@H]3OC1CC(NC(=O)Cc2ccc(N)cc2)C(O)C(C)O1` (some centres not stated), the concentration for half-maximal inhibition (IC50) in the assay with H2981 cell line [1] was greater than 1000 µM; with H2981 cell line [2] (Homo sapiens, H2981, 4 h), 10 µM.
The corresponding values for `COc1cccc2c1C(=O)c1c(O)c3c(c(O)c1C2=O)C[C@@](O)(C(=O)CO)C[C@@H]3OC1CC(NC(=O)Cc2ccccc2)C(O)C(C)O1` (some centres not stated) are 2 µM and 0.2 µM.
On the same counts, the results for `O=C(Cc1ccccc1)NC(Cc1ccc(N(CCCl)CCCl)cc1)C(=O)O` (configuration not stated) are 100 µM and 5 µM.
For the compound `COc1cccc2c1C(=O)c1c(O)c3c(c(O)c1C2=O)C[C@@](O)(C(=O)CO)C[C@@H]3OC1CC(NC(=O)Cc2ccc(OP(=O)(O)O)cc2)C(O)C(C)O1` (stereo in doubt), the IC50 with H2981 cell line [3] was greater than 1000 µM; in the assay on H2981 cell line [2] (h2981), 0.7 µM.
As for `COc1cccc2c1C(=O)c1c(O)c3c(c(O)c1C2=O)C[C@@](O)(C(=O)CO)C[C@@H]3OC1CC(NC(=O)Cc2ccc(OP(=O)(O)O)cc2)C(O)C(C)O1` (stereo in doubt; 4), the IC50 with H2981 cell line [1] is greater than 1000 µM; in the assay on H2981 cell line [2] (h2981) it was 4 µM.
`COc1cccc2c1C(=O)c1c(O)c3c(c(O)c1C2=O)C[C@@](O)(C(=O)CO)C[C@@H]3O[C@H]1C[C@H](N)[C@H](O)[C@H](C)O1` [DOXORUBICIN]: in the assay with H2981 cell line [1], the half-inhibitory concentration (IC50) amounted to 0.7 µM.
In the assay on H2981 cell line [1], `N[C@@H](Cc1ccc(N(CCCl)CCCl)cc1)C(=O)O` [MELPHALAN] gave a 50% inhibitory concentration (IC50) of 5 µM.
